From ChEMBL document CHEMBL2203081 (Bioorg Med Chem Lett, 2012)
Calls of active or inactive are those of the source. The rule behind the calls is not given here.

Key:
[1] = target: Myosin light chain kinase, smooth muscle (Homo sapiens) (UniProt Q15746); test: Inhibition of SmMLCK assessed as residual activity at 10 uM
[2] = target: Dual specificity protein kinase CLK1 (Homo sapiens) (UniProt P49759); test: Inhibition of CLK1 assessed as residual activity at 10 uM relative to control
[3] = target: Leucine-rich repeat serine/threonine-protein kinase 2 (Homo sapiens) (UniProt Q5S007); conditions: HEK293, 0.3 to 1 uM
[4] = target: Myosin light chain kinase, smooth muscle (Homo sapiens) (UniProt Q15746); test: Inhibition of MYLK assessed as residual activity at 10 uM relative to control
[5] = target: SRSF protein kinase 1 (Homo sapiens) (UniProt Q96SB4); test: Inhibition of SRPK1 assessed as residual activity at 10 uM relative to control
Sequence of SRSF protein kinase 1 (Homo sapiens) (Q96SB4 whole entry): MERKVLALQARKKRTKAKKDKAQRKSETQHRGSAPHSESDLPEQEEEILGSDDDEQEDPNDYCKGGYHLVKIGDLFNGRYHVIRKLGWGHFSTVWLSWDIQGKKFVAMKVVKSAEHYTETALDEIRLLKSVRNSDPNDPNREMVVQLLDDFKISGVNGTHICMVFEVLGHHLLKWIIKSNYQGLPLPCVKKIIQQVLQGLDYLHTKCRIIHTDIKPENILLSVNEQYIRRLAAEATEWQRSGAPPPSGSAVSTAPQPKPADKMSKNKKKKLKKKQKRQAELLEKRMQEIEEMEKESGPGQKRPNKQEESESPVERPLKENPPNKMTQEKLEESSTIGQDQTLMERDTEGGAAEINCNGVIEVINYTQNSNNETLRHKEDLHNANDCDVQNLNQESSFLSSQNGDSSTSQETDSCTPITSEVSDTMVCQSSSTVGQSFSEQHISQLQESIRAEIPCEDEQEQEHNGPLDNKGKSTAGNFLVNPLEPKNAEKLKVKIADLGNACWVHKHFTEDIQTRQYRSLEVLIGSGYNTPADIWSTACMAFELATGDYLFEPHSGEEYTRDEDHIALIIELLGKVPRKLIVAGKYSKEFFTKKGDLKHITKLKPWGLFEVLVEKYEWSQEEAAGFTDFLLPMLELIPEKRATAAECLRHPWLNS

[6] = target: Ephrin type-B receptor 6 (Homo sapiens) (UniProt O15197); test: Inhibition of EPHB6 assessed as residual activity at 10 uM relative to control
How it was run: (§1)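 Competition kinase-binding assay (KINOMEscan) across a non-redundant panel of 329 kinases beyond the radiometric panel; residual binding expressed relative to control.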

[7] = target: Homeodomain-interacting protein kinase 1 (Homo sapiens) (UniProt Q86Z02); test: Inhibition of HIPK1 assessed as residual activity at 10 uM
Sequence of Homeodomain-interacting protein kinase 1 (Homo sapiens) (Q86Z02 whole entry, looked up): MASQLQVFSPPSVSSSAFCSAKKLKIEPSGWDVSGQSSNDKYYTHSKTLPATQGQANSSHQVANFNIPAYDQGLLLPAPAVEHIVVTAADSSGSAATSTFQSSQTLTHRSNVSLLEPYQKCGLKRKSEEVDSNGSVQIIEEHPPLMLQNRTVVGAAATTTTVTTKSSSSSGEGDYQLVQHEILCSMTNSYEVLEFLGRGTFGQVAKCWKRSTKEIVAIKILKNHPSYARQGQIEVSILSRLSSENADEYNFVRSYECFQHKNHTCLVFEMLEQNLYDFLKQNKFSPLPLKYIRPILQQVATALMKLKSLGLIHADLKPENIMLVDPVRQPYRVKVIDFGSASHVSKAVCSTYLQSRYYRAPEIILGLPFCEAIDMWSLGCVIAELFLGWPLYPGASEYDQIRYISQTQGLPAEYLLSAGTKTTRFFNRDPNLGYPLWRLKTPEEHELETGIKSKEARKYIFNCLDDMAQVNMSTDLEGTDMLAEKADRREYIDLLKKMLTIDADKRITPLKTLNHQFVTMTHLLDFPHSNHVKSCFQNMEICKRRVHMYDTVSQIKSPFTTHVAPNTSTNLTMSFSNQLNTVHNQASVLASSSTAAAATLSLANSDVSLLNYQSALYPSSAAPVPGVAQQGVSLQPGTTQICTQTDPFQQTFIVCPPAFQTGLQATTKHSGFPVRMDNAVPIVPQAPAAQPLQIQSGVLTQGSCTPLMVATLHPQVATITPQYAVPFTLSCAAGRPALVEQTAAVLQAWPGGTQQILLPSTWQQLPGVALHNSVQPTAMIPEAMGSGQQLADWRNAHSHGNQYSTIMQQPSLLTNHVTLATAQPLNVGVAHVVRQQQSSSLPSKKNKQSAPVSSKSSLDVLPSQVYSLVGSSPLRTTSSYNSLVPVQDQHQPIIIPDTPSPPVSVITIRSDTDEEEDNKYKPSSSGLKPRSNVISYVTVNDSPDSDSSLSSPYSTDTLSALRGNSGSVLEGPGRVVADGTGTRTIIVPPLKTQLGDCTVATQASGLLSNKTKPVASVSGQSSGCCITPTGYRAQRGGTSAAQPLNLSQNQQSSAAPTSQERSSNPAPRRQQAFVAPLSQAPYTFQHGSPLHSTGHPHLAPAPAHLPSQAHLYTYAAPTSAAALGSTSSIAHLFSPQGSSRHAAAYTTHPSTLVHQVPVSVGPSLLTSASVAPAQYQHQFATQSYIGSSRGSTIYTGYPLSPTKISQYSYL
How it was run: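 Radioactivity-based enzymatic activity assay of the named kinase, run as part of a 131-kinase specificity panel at the National Centre for Protein Kinase Profiling (Dundee). Residual activity was read at the stated single inhibitor concentration.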

[8] = target: Casein kinase I isoform alpha-like (Homo sapiens) (UniProt Q8N752); test: Inhibition of CSNK1A1L assessed as residual activity at 10 uM relative to control; how it was run: as §1
Sequence of Casein kinase I isoform alpha-like (Homo sapiens) (Q8N752 whole entry, canonical isoform): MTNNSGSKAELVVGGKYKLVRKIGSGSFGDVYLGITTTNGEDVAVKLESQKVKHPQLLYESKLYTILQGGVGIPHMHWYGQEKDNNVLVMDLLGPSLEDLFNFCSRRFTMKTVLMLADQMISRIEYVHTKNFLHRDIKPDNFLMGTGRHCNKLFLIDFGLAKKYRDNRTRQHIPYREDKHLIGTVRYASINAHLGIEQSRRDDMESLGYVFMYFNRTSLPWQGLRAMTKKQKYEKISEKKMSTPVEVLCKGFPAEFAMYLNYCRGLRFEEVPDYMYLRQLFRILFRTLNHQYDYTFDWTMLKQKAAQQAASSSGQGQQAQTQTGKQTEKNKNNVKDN

[9] = target: T1, Serine/threonine-protein kinase D1 (Homo sapiens) (UniProt Q15139); test: Inhibition of PKD1 assessed as residual activity at 10 uM
T1 sequence (whole entry): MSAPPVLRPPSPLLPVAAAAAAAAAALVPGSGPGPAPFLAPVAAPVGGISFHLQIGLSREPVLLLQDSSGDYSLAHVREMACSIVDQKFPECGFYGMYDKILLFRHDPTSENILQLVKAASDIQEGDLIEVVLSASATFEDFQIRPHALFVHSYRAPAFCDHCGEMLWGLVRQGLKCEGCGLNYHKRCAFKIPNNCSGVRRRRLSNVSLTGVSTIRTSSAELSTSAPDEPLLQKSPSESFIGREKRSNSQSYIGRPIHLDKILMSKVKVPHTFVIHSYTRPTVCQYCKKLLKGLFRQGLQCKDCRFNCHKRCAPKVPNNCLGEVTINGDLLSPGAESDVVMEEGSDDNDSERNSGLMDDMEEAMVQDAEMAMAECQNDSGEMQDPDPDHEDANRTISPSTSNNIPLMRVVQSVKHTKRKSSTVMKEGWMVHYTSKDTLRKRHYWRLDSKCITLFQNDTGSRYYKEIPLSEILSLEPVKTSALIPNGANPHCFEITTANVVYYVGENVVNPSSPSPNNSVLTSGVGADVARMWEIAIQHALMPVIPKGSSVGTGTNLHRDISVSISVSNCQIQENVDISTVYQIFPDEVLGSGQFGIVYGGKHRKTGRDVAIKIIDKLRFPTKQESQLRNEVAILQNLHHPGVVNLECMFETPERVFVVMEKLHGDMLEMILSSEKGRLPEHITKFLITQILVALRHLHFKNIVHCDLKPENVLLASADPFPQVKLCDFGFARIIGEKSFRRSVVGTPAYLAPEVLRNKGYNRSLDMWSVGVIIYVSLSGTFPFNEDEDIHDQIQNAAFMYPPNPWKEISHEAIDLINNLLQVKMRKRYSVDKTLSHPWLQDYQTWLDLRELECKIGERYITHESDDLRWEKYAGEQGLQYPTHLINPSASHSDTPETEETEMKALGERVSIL

[10] = tested on: Brain; test: Volume of distribution at steady state in Swiss albino mouse […] at 1 mg/kg, iv; format: ADME, organism-based; set-up: dose 1 mg/kg, route intravenous; conditions: in vivo
[11] = target: Homeodomain-interacting protein kinase 3 (Homo sapiens) (UniProt Q9H422); test: Inhibition of HIPK3 assessed as residual activity at 10 uM relative to control
[12] = target: Serine/threonine-protein kinase Nek6 (Homo sapiens) (UniProt Q9HC98); test: Inhibition of NEK6 assessed as residual activity at 10 uM relative to control
Sequence of Serine/threonine-protein kinase Nek6 (Homo sapiens) (Q9HC98 whole entry): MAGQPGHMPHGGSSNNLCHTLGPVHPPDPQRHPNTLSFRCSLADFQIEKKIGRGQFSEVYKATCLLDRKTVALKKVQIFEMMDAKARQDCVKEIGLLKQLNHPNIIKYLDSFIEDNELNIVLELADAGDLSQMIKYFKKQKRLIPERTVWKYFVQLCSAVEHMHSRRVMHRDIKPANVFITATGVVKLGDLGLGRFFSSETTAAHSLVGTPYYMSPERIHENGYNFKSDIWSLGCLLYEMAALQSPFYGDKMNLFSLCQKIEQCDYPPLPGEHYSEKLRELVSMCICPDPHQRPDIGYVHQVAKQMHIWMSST

[13] = target: Cyclin-dependent kinase 2/cyclin A (Homo sapiens) (UniProt P24941+P20248+P78396); test: Inhibition of CDK2-Cyclin A assessed as residual activity at 1 uM; format: protein-complex assay
[14] = target: Cyclin-dependent kinase 9 (Homo sapiens) (UniProt P50750); test: Inhibition of CDK9 assessed as residual activity at 10 uM relative to control
[15] = tested on: Leucine-rich repeat serine/threonine-protein kinase 2 (Homo sapiens), Q5S007 [A2016T]; conditions: HEK293, 1 to 3 uM
[16] = target: ALK tyrosine kinase receptor (Homo sapiens) (UniProt Q9UM73); test: Inhibition of ALK assessed as residual activity at 10 uM relative to control
[17] = target: Serine/threonine-protein kinase 33 (Homo sapiens) (UniProt Q9BYT3); test: Inhibition of STK33 assessed as residual activity at 1 uM

Sequence of Myosin light chain kinase, smooth muscle (Homo sapiens) (Q15746 whole entry): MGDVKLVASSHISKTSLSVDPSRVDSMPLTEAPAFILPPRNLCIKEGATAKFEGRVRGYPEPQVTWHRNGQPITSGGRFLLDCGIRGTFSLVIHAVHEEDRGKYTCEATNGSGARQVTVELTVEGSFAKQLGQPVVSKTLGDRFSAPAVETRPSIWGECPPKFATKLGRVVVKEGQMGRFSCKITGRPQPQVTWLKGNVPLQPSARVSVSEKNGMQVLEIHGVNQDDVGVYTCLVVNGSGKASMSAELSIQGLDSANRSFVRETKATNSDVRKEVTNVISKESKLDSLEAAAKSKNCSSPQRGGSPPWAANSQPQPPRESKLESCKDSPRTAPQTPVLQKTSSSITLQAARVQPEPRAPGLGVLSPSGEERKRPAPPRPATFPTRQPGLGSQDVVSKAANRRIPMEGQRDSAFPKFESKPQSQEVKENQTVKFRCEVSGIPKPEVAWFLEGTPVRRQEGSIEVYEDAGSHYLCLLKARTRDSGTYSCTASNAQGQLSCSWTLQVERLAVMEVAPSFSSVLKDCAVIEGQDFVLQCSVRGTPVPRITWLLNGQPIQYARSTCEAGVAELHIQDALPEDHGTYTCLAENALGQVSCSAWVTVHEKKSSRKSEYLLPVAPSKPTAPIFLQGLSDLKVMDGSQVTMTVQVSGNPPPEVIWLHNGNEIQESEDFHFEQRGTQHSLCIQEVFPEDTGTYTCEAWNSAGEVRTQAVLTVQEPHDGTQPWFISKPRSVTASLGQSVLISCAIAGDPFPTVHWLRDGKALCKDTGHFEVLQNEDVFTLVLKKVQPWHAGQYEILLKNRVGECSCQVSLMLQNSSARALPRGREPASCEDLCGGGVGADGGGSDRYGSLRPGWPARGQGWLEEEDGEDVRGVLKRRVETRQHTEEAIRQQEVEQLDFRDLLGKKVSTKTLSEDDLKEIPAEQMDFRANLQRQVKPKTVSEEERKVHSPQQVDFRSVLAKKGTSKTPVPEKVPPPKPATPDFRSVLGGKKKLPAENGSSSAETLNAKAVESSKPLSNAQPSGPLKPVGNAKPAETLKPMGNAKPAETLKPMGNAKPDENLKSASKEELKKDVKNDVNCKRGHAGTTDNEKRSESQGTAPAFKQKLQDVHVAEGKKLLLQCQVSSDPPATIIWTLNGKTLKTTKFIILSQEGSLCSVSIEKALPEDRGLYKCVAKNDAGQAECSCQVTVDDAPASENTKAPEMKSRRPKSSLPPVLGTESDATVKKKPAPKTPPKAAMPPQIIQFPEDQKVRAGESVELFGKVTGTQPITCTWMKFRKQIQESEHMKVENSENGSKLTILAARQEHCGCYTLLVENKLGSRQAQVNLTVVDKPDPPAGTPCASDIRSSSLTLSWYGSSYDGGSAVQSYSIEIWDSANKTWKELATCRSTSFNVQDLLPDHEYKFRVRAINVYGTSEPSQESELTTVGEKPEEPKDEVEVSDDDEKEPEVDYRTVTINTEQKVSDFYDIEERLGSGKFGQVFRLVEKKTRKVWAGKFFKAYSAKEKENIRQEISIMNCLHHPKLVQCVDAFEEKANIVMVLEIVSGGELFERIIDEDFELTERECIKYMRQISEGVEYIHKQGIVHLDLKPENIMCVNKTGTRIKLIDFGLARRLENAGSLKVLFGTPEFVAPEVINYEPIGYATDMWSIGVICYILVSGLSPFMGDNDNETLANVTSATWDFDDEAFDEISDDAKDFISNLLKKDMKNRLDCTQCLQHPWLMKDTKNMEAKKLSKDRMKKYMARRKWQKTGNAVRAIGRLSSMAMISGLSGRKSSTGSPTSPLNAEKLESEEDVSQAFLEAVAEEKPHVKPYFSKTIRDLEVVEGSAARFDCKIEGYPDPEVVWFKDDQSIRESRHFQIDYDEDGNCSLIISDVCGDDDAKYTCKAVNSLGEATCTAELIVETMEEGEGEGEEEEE
Sequence of Dual specificity protein kinase CLK1 (Homo sapiens) (P49759 whole entry, looked up): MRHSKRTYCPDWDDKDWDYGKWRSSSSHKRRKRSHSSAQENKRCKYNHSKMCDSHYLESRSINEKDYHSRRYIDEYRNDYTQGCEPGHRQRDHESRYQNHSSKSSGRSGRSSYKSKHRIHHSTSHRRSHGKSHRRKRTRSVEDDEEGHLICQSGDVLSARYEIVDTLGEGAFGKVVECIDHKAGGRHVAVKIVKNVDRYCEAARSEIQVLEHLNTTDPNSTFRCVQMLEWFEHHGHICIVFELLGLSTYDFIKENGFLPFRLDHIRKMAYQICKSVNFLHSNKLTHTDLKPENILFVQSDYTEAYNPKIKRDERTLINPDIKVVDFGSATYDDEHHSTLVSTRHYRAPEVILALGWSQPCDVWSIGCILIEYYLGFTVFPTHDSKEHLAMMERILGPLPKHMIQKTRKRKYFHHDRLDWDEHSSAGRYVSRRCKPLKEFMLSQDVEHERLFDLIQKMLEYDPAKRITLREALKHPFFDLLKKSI

## O=C(Nc1cccnc1)c1cc(-c2ccnc(F)c2)ccc1OCc1ccccc1
[1]
  Activity: 23%
[2]
  Activity: 66%
[3]
  inhibition: Active
[4]
  Activity: 27%
[5]
  Activity: 79%
[6]
  Activity: 61%
[7]
  Activity: 61%
[8]
  Activity: 40%
[9]
  Activity: 76%
[10]
  Vdss: 1.6 L/kg
[11]
  Activity: 58%
[12]
  Activity: 50%
[13]
  Activity: 113%
[14]
  Activity: 57%
[15]
  inhibition: Active
[16]
  Activity: 7.2%
[17]
  Activity: 64%
